Reference: ChEMBL document CHEMBL4431385, “Substituted tetracyclic indole core derivatives of HCV NS5A inhibitor MK-8742” (Bioorg Med Chem Lett, 2016)
Changes are numbered by the printed parent chain.

Key:
[1] = AUC in Sprague-Dawley rat at 10 mg/kg, po; assay type: ADME, organism-based; conditions: in vivo
In short: (§1)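 Male Sprague–Dawley rats got an IV dose of 2 mg/kg in 60% PEG200 and a PO dose of 10 mpk in 10% TWEEN. Reported values are PO AUC (µM h), PO Cmax (µM), T1/2 (h), clearance (ml/min/kg) and oral bioavailability F (%).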

[2] = Cmax in Sprague-Dawley rat at 10 mg/kg, po; assay type: ADME, organism-based; parameters: dose 10 mg/kg, route oral; conditions: in vivo; in short: as §1
[3] = target: T1, Nonstructural protein 5A (Hepatitis C virus) (UniProt Q5L478); experiment: Inhibition of HCV GT2b NS5A assessed as suppression of replicon RNA level by real-time PCR analysis; conditions: Hepatitis C virus subtype 2b
T1 sequence (whole entry): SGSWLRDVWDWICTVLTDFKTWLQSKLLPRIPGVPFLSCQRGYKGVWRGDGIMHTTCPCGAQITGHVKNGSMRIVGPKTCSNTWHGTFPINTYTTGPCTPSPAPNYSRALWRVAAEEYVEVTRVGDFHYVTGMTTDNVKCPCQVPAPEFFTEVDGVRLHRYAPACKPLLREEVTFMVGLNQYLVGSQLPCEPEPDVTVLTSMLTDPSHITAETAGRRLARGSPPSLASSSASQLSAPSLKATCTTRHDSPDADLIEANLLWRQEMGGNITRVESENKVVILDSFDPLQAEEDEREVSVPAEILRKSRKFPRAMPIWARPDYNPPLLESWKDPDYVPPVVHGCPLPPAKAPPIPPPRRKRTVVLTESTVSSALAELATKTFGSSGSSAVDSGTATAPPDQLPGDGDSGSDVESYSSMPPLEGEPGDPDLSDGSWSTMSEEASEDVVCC
In short: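 GT2b replicon, which carries the naturally occurring NS5A 31M resistance-associated variant; potency given as EC90 in nM.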

[4] = Selectivity ratio of EC90 for HCV GT2b NS5A to EC90 for HCV GT1a NS5A
[5] = test system: Hepatitis C virus subtype 1a; experiment: Selectivity ratio of EC90 for HCV GT1a NS5A L31V mutant to EC90 for HCV GT1a NS5A
[6] = Oral bioavailability in Sprague-Dawley rat at 10 mg/kg; assay type: ADME, organism-based; conditions: in vivo; in short: as §1
[7] = test system: T2, Nonstructural protein 5A (Hepatitis C virus), Q5L478 [Y93H]; experiment: Inhibition of HCV GT1a NS5A Y93H mutant assessed as suppression of replicon RNA level by real-time PCR analysis; conditions: Hepatitis C virus subtype 1a
T2 sequence (whole entry): T1 sequence (whole entry) with Y93H

[8] = Clearance in Sprague-Dawley rat at 10 mg/kg, po or 2 mg/kg, iv; assay type: ADME, organism-based; conditions: in vivo; in short: as §1
[9] = target: T1, Nonstructural protein 5A (Hepatitis C virus); experiment: Inhibition of HCV GT1a NS5A assessed as suppression of replicon RNA level by real-time PCR analysis; conditions: Hepatitis C virus subtype 1a
[10] = target: T1, Nonstructural protein 5A (Hepatitis C virus); experiment: Inhibition of HCV GT3a NS5A assessed as suppression of replicon RNA level by real-time PCR analysis; conditions: Hepatitis C virus subtype 3a
[11] = Half life in Sprague-Dawley rat at 10 mg/kg, po or 2 mg/kg, iv; assay type: ADME, organism-based; conditions: in vivo; in short: as §1
[12] = test system: Nonstructural protein 5A (Hepatitis C virus), Q5L478 [UNDEFINED MUTATION]; experiment: Inhibition of HCV GT1a NS5A L31V mutant assessed as suppression of replicon RNA level by real-time PCR analysis; conditions: Hepatitis C virus subtype 1a
[13] = test system: Hepatitis C virus subtype 1a; experiment: Selectivity ratio of EC90 for HCV GT1a NS5A Y93H mutant to EC90 for HCV GT1a NS5A
[14] = Cmax in Sprague-Dawley rat at 5 mg/kg, po; assay type: ADME, organism-based; parameters: dose 5 mg/kg, route oral; conditions: in vivo
In short: (§2)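 Male Sprague–Dawley rats got IV dosing at 2 mg/kg in 60% PEG200 and PO dosing at 5 mpk in either 0.5% MC or 10% TWEEN, depending on compound. The readouts are PO AUC (µM h), PO Cmax (µM), T1/2 (h), Cl (ml/min/kg) and F (%).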

[15] = AUC in Sprague-Dawley rat at 5 mg/kg, po; assay type: ADME, organism-based; conditions: in vivo; in short: as §2
[16] = Half life in Sprague-Dawley rat at 5 mg/kg, po or 2 mg/kg, iv; assay type: ADME, organism-based; conditions: in vivo; in short: as §2
[17] = target: T1, Nonstructural protein 5A (Hepatitis C virus); experiment: Inhibition of HCV GT1b NS5A assessed as suppression of replicon RNA level by real-time PCR analysis; conditions: Hepatitis C virus subtype 1b
[18] = Clearance in Sprague-Dawley rat at 5 mg/kg, po or 2 mg/kg, iv; assay type: ADME, organism-based; conditions: in vivo; in short: as §2
[19] = Oral bioavailability in Sprague-Dawley rat at 5 mg/kg; assay type: ADME, organism-based; conditions: in vivo; in short: as §2
[20] = target: T1, Nonstructural protein 5A (Hepatitis C virus); experiment: Inhibition of HCV GT2a NS5A assessed as suppression of replicon RNA level by real-time PCR analysis; conditions: Hepatitis C virus subtype 2a
[21] = target: T1, Nonstructural protein 5A (Hepatitis C virus); experiment: Inhibition of HCV GT4a NS5A assessed as suppression of replicon RNA level by real-time PCR analysis; conditions: Hepatitis C virus subtype 4a

**Q.** Which results are given for COC(=O)N[C@H](C(=O)N1CCC[C@H]1c1ncc(-c2cc(F)c3c(c2)OC(c2cc(Cl)cc(OC)c2)n2c-3cc3cc(-c4cnc([C@@H]5CCCN5C(=O)[C@@H](NC(=O)OC)C(C)C)[nH]4)ccc32)[nH]1)C(C)C (stereo partly drawn)?
**A.** AUC [1]: 750 nM·h; Cmax [2]: 0.1 µM; EC90 [3]: 0.7 nM; Selectivity ratio [4]: 70; Selectivity ratio [5]: 10; bioavailability [6]: 3%; EC90 [7]: 3 nM; clearance [8]: 0.48 L/h/kg; EC90 [9]: 0.01 nM; EC90 [10]: 0.1 nM; half-life [11]: 5.2 h; EC90 [12]: 0.1 nM; Selectivity ratio [13]: 300

**Q.** For COC(=O)N[C@H](C(=O)N1CCC[C@H]1c1ncc(-c2ccc3c(c2)OC(c2cccc(OC)c2)n2c-3cc3cc(-c4cnc([C@@H]5CCCN5C(=O)[C@@H](NC(=O)OC)C(C)C)[nH]4)ccc32)[nH]1)C(C)C (stereo partly drawn), which Cmax [14] is on record?
**A.** The Cmax was 0.1 µM.

**Q.** And the EC90 [3]?
**A.** The EC90 was 2 nM.

**Q.** And the AUC [15]?
**A.** Its AUC is 510 nM·h.

**Q.** And the EC90 [7]?
**A.** The EC90 was 8 nM.

**Q.** What about the half-life [16] of the same compound?
**A.** Its half-life is 4.3 h.

**Q.** And the EC90 [9]?
**A.** The EC90 was 0.005 nM.

**Q.** What about the EC90 [10] of the same compound?
**A.** Its EC90 is 0.1 nM.

**Q.** What about the EC90 [12] of the same compound?
**A.** Its EC90 is 0.2 nM.

**Q.** With COC(=O)N[C@H](C(=O)N1CCC[C@H]1c1ncc(-c2cc(F)c3c(c2)OC(c2cccc(OC)c2)n2c-3cc3cc(-c4cnc([C@@H]5CCCN5C(=O)[C@@H](NC(=O)OC)C(C)C)[nH]4)ccc32)[nH]1)C(C)C (stereo partly drawn) as the compound, how does the AUC [1] read?
**A.** The AUC was 2100 nM·h.

**Q.** And the Cmax [2]?
**A.** Its Cmax is 0.24 µM.

**Q.** What about the EC90 [3] of the same compound?
**A.** The EC90 was 6 nM.

**Q.** What about the bioavailability [6] of the same compound?
**A.** The bioavailability was 12%.

**Q.** What about the EC90 [7] of the same compound?
**A.** The EC90 was 6 nM.

**Q.** And the clearance [8]?
**A.** Its clearance is 0.6 L/h/kg.

**Q.** What about the EC90 [9] of the same compound?
**A.** The EC90 was 0.01 nM.

**Q.** What about the EC90 [10] of the same compound?
**A.** The EC90 was 0.07 nM.

**Q.** What about the half-life [11] of the same compound?
**A.** Its half-life is 5.9 h.

**Q.** What about the EC90 [12] of the same compound?
**A.** The EC90 was 0.2 nM.

**Q.** For COC(=O)N[C@H](C(=O)N1CCC[C@H]1c1ncc(-c2cc(F)c3c(c2)O[C@@H](c2ccccc2)n2c-3cc3cc(-c4cnc([C@@H]5CCCN5C(=O)[C@@H](NC(=O)OC)C(C)C)[nH]4)ccc32)[nH]1)C(C)C, which Cmax [14] is on record?
**A.** The Cmax was 0.33 µM.

**Q.** And the EC90 [17]?
**A.** Its EC90 is 0.003 nM.

**Q.** And the EC90 [3]?
**A.** Its EC90 is 18 nM.

**Q.** And the clearance [18]?
**A.** The clearance was 0.66 L/h/kg.

**Q.** And the bioavailability [19]?
**A.** Its bioavailability is 33%.

**Q.** And the AUC ([15]; Sprague-Dawley, read-out: AUC)?
**A.** The AUC was 2800 nM·h.

**Q.** What about the EC90 [7] of the same compound?
**A.** Its EC90 is 34 nM.

**Q.** What about the half-life [16] of the same compound?
**A.** The half-life was 3.6 h.

**Q.** And the EC90 [20]?
**A.** The EC90 was 0.15 nM.

**Q.** And the EC90 [9]?
**A.** Its EC90 is 0.005 nM.

**Q.** And the EC90 [10]?
**A.** Its EC90 is 0.4 nM.

**Q.** And the EC90 [21]?
**A.** The EC90 was 0.04 nM.

**Q.** What about the EC90 [12] of the same compound?
**A.** The EC90 was 0.4 nM.

**Q.** Which EC90 [17] does the source give for COC(=O)N[C@H](C(=O)N1C[C@H](F)C[C@H]1c1ncc(-c2cc(F)c3c(c2)OC(c2ccccc2)n2c-3cc3cc(-c4cnc([C@@H]5C[C@@H](F)CN5C(=O)[C@@H](NC(=O)OC)C(C)C)[nH]4)ccc32)[nH]1)C(C)C (mixture of isomers) here?
**A.** The EC90 was 0.003 nM.

**Q.** And the EC90 [3]?
**A.** The EC90 was 72 nM.

**Q.** And the EC90 [7]?
**A.** Its EC90 is 0.08 nM.

**Q.** What about the EC90 [20] of the same compound?
**A.** The EC90 was 0.2 nM.

**Q.** And the EC90 [9]?
**A.** Its EC90 is 0.005 nM.

**Q.** What about the EC90 [10] of the same compound?
**A.** Its EC90 is 0.8 nM.

**Q.** And the EC90 [21]?
**A.** Its EC90 is 0.1 nM.

**Q.** What about the EC90 [12] of the same compound?
**A.** Its EC90 is 9 nM.

**Q.** What about the Selectivity ratio [13] of the same compound?
**A.** Its Selectivity ratio is 16.
